Results collected from several papers.
Compare with care: the assays were run in different laboratories.
ALOX15: Polyunsaturated fatty acid lipoxygenase ALOX15 (ALOX15, Homo sapiens, UniProt P16050)
ALDH1A1: Aldehyde dehydrogenase 1A1 (ALDH1A1, Homo sapiens, UniProt P00352)

`NC/C(=C\F)COc1cccc(Cn2c(=S)[nH]c(=O)c3[nH]cnc32)c1` gave an IC50 of 13 µM (Thyroid peroxidase (Homo sapiens, UniProt P07202); enzyme activity, inhibitor).
With `O=C1OC2(c3ccc(O)cc3Oc3cc(O)ccc32)c2ccccc21` the IC50 was 44.8 µM (ALOX15; enzyme activity, inhibitor, absorbance).
For `O=c1[nH]c(=O)c(Cc2cccc(C(F)(F)F)c2)c([C@H]2CC[C@H](c3ccccc3)CC2)[nH]1`, the IC50 was > 1 µM (Solute carrier family 22 member 1 (SLC22A1, Homo sapiens, UniProt O15245); transporter uptake, inhibitor).
The IC50 of `COC(=O)C(C)n1nc(Cn2cc3cc(OCCF)c(Cl)cc3n2)c2ccccc2c1=O` (racemic) is reported as > 1 µM (Sphingosine 1-phosphate receptor 1 (S1PR1, Homo sapiens, UniProt P21453); ligand displacement, radioligand; cell membranes).
With `CC(=O)N[C@H]1[C@H](O[C@H]2[C@H](O)[C@@H](NC(C)=O)C(O)O[C@@H]2CO)O[C@H](CO)[C@@H](O[C@@H]2O[C@H](CO)[C@@H](O)[C@H](O)[C@H]2NC(C)=O)[C@@H]1O` (some centres unmarked) the Kd was ~346 µM (MB (Equus caballus, UniProt P68082); binding).
With `COc1nc2ccc(Br)cc2cc1[C@@H](c1ccccc1)[C@@](O)(CCN(C)C)c1cccc2ccccc12` the IC50 was < 10 µM (ALDH1A1; enzyme activity, inhibitor, fluorescence).
For `COc1nc(-c2cccc(-c3ccccc3)c2C)ccc1CNCCNC(=O)CCCCCCCCCCC(=O)N1CCN(CCNC(=O)c2cc3c(=O)n4cccc(C)c4nc3n(CCc3cccs3)c2=N)CC1`, the Kd was 0.452 µM (Programmed cell death 1 ligand 1 (CD274, Homo sapiens, UniProt Q9NZQ7); binding, BLI).
For `OC[C@H]1OC(O)[C@H](O)[C@@H](O)[C@@H]1O` (some centres unmarked), the Kd was 1860 µM (Spliceosome RNA helicase DDX39B (DDX39B, Homo sapiens, UniProt Q13838); binding, MST).
The IC50 of `OC[C@H]1O[C@@H](Oc2ccc(O)c3cccc(O)c23)[C@H](O)[C@@H](O)[C@@H]1O` is reported as < 10 µM (ALDH1A1; enzyme activity, inhibitor, fluorescence).
`[C-]#[N+]CCOCCOc1ccc2c(-c3ccccc3C(=O)OCC)c3ccc(=O)cc-3oc2c1` gave an IC50 of 20.8 µM (ALOX15; enzyme activity, inhibitor, absorbance).
`CNC(=O)[C@H](Cc1c[nH]c2ccccc12)NC(=O)[C@@H](CC(=O)NO)CC(C)C` gave an IC50 of 0.00294 µM (Matrilysin (MMP7, Homo sapiens, UniProt P09237); enzyme activity, inhibitor).
